Source: PubChem
In the library only some 1.5% were active in any assay of this set; here they are far more common.
PGE2 EP2 inh = EP2 receptor (human) inhibition | C6 glioma cells expressing human EP2, cAMP TR-FRET; cells stimulated with saturating PGE2 | hit rate 0.52% among 260,000 | inhibition, % at 25 µM;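 active = percent inhibition above 40 after rounding to a whole number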;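 also: rat C6 glioma host cells with rolipram phosphodiesterase inhibitor present; the protocol text gives 20 µM as final concentration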
Target sequence (P43116 whole entry, looked up): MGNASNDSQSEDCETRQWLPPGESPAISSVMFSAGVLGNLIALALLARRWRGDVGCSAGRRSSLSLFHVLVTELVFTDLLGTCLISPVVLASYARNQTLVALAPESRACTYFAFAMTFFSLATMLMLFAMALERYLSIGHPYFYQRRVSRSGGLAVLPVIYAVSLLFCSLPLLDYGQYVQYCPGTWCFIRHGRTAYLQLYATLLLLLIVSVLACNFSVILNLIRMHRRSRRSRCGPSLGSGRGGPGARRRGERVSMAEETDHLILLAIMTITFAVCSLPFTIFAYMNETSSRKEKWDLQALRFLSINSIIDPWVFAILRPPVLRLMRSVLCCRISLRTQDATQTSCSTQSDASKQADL
RBBP9 inh = blocks human serine hydrolase RBBP9; O75884; recombinant RBBP9, FP-Rh probe fluorescence polarization; inhibition, % at 7.94 µM; hit rate 0.2% among 220,000; AID 1515;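 active = inhibition above the campaign mean of all tested compounds plus 3 SD, cut at about 14% in these data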
Target sequence (O75884 whole entry, looked up): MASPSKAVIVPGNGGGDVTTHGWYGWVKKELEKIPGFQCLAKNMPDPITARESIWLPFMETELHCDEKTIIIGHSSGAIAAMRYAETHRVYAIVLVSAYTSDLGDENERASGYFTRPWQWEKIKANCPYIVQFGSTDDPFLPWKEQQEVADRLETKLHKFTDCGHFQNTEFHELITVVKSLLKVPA
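Controls: DMSO-treated enzyme wells and wells lacking RBBP9 | Material: RBBP9 protein | Technique: Fluorescence polarization | Replication: Single well per compound, no replicates | Buffer or medium: Tris-NaCl-Pluronic buffer, pH 8.0 | Timing: 30 min compound preincubation, 45 min probe labeling, 25 °C | Read-out basis: Percent inhibition from mP, scaled between DMSO and no-protein wells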
ABCB1 inh = inhibitors of human ABCB1 transporter, ABCG2 counter-screen; CCRF-Adr cells, JC-1 efflux, flow cytometry; inhibition, % at 6.6 µM; hit rate 0.067% among 190,000; AID 1326; in the data active = inhibition above about 40%;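 also: higher value means more JC-1 retained so stronger ABCB1 efflux block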
ABCG2 block = blocks JC-1 efflux by human ABCG2 transporter. Q9UNQ0. IgMXP3 cells, flow cytometry. inhibition, % at 6.6 µM. hit rate 0.1% among 190,000;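 active = inhibition above 80%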
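Test system: IgMXP3 cells (ABCG2) mixed with DDAO far-red-labelled CCRF-Adr cells (ABCB1). Reagent: JC-1 transporter substrate. Compound dosing: single test compound dose, 6.6 µM final. Times: 10 min compound exposure, 25 °C. Detection: flow cytometry of retained JC-1 fluorescence. Read-out basis: efflux inhibition in percent versus controls. Controls: nicardipine and DMSO wells.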
EP2 mod = modulates human prostaglandin E2 receptor EP2 signaling; AID 940; hit rate 0.83% among 260,000; induction, % at 25 µM; EP2-expressing cells, cAMP HTRF FRET, PGE2 co-stimulation;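 active = compounds whose cAMP rise, as percent of the full-agonist control response, exceeds 60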;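 also: rat C6 glioma line stably carrying human EP2 under a CMV promoter; the protocol text gives 20 µM as final concentration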
EP2 confirm = human EP2 receptor cAMP induction, negative in counter-screens | calls only at 20 µM (by protocol) | hit rate 47% among 1,300 | shares compounds with EP2 mod | C6 glioma EP2 cells, cAMP HTRF induction; plus low (about EC15) PGE2 agonist;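 active = cAMP induction above 50% in the main assay while under 30% in all four parallel counter assays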;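 also: rat C6 glioma cells stably expressing human EP2 receptor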
Numbers stand for hits; i = inactive; nt = not tested or not shown; + = active, no number; ! = not confirmed by another sample.

SMILES	PGE2 EP2 inh	RBBP9 inh	ABCB1 inh	ABCG2 block	EP2 mod	EP2 confirm
Cc1cccc(C)c1NC(=O)CSc1nc2cc3c(cc2cc1C#N)OCCO3	i	nt	nt	nt	i	nt
Cc1cnn(-c2nc(-c3ccccc3)cc(-c3ccccc3)n2)c1	i	i	i	i	67	+
CC1=C(/C=C/C(C)=C/C=C/C(C)=C/C(=O)O)C(C)(C)CCC1	i	i	i	i	62!	+
NC(N)=N/N=C/c1ccc(OCc2ccccc2)cc1	i	i	i	i	i	nt
Cc1cc(OCC(=O)Nc2nnc(C(C)C)s2)ccc1Cl	i	nt	nt	nt	i	nt
CCOC(=O)c1cnc2c(-c3ccc(OC)cc3)c(C)nn2c1N	i	nt	nt	nt	i	nt
O=C(c1ccc(Cl)cc1)c1oc2ccccc2c1CS(=O)c1ccccc1 (configuration not stated)	i	i	i	i	71	+
Nc1nc(-c2ccc3ccccc3c2)cc(-c2cc(-c3ccc4ccccc4c3)nc(N)n2)n1	51	nt	nt	nt	i	nt
CC(=O)CCc1oc2ccccc2c1-c1ccccc1	i	i	nt	nt	79	nt
CCc1ccc2[nH]c(=O)c(C(c3nnnn3CCOC)N3CCc4ccccc43)cc2c1 (configuration not stated)	i	nt	nt	nt	i	nt
Cc1ccc(NC(=O)/C(=C\c2ccc([N+](=O)[O-])cc2)NC(=O)c2ccccc2)cc1	i	i	i	i	i	nt
CC1CCN(CC[S-])CC1.O.O.[Cl][Pt]	97	nt	nt	nt	i	nt
COc1cc(/C=C/C(=O)OCc2c(C)noc2C)ccc1OC(F)F	83	i	i	i	i	nt
O=C([O-])c1ccc[n+](CC(O)COc2ccc(Br)cc2)c1 (configuration not stated)	i	nt	nt	nt	i	nt
Cc1cc(C)c2cc(CN(CCCN3CCOCC3)C(=O)Nc3cccc(Cl)c3)c(=O)[nH]c2c1	i	nt	nt	nt	i	nt
Cc1ccccc1S(=O)(=O)c1c(C)cc(C)n(CC(C)C)c1=O	i	i	i	i	70	+
COc1ccc(-n2nc(C(=O)N3CCCCC3)c(C)c(C#N)c2=O)cc1	i	i	i	i	i	nt
CSc1ccccc1-c1n[nH]c(=S)o1	46	i	i	i	i	nt
Cc1ccc(C2CC(c3cccs3)=NN2C(=O)c2ccc(Br)o2)cc1 (configuration not stated)	i	i	i	i	i	i
COc1ccccc1C1CN(c2ccccc2)N=C1c1cccs1 (configuration not stated)	i	i	i	i	68	nt
c1ccc(-c2ccccc2-c2nc(-c3cccnc3)no2)cc1	i	i	i	i	72	+
CCn1ncc(C(=O)N2CCCC(c3ncncc3-c3cc(C)no3)C2)c1C (configuration not stated)	nt	nt	nt	nt	i	nt
COc1ccc(-c2cc(-c3ccc(Cl)cc3Cl)nc(N)c2C#N)cc1OC	i	nt	nt	nt	i	nt
COc1ccccc1NC(=O)N(CCCO)Cc1cc2cc(C)c(C)cc2[nH]c1=O	i	nt	nt	nt	i	nt
CCc1ccc2[nH]c(=O)c(CN(Cc3ccc4c(c3)OCO4)S(=O)(=O)c3ccc(C)cc3)cc2c1	i	nt	nt	nt	i	nt
SMILES	PGE2 EP2 inh	RBBP9 inh	ABCB1 inh	ABCG2 block	EP2 mod	EP2 confirm
Cc1ccc(-n2nc3c(=S)[nH]nc(C)c3c2C)cc1	nt	i	i	i	81	i
O=C(Nc1ccccc1)C1=C(c2ccccc2)S(=O)(=O)CCS1(=O)=O	46	i	i	i	i	nt
CCc1nnc(NC(=O)CSc2nc3cc(OC)ccc3cc2CC)s1	i	nt	nt	nt	i	nt
CN1CCN(C(=O)C2(NC(=O)Nc3ccccc3Cl)CCCCC2)CC1	i	i	i	i	i	nt
COc1ccc(-c2cc(-c3cccnc3)c(C#N)c(=O)[nH]2)cc1	i	nt	nt	nt	i	nt
COc1cc(/C=C/c2ccc3cccc([N+](=O)[O-])c3n2)ccc1OCC(=O)O	i	i	i	i	73	+
Clc1ccc(Cl)c(Nc2ccnc(SCc3ccccc3)n2)c1	i	nt	nt	nt	62	i
CN(C)Cc1ccc(F)cc1Sc1ccc(Cl)cc1Cl	i	i	i	i	62	nt
CCN(CC)CCN(Cc1cc2cc(C)ccc2[nH]c1=O)C(=S)NCCCOC	i	nt	nt	nt	i	nt
O=C(CN1CCCC1)Nc1ccccc1Sc1ccccc1	i	i	i	i	61	nt
O=[N+]([O-])c1ccc(NN=C2c3ccccc3Cc3ccccc32)c([N+](=O)[O-])c1	44	nt	nt	nt	i	nt
Cc1cccc(C2Nc3ccccc3C(=O)N2CCc2ccccc2)n1 (configuration not stated)	i	i	i	i	i	nt
CC(C)n1c(SCC(=O)c2ccccc2F)nc2c1c(=O)n(C)c(=O)n2C	i	nt	nt	nt	i	nt
CCC(CN1CCOCC1)NC(=O)Cc1c(C)nn(-c2ccccc2C)c1C (configuration not stated)	i	nt	nt	nt	i	nt
CCCOc1ccc(Cl)cc1CNc1ccccc1	i	i	i	i	73	+
N#CC1=C(N)SC(N)=C(C#N)C1c1ccoc1	i	i	i	i	68	i
Cc1cc2ccccc2nc1SCC(=O)NC1CCCC1	i	i	i	i	77	i
COc1ccc(CCNCc2cc3c(C)cc(C)cc3n3c(=O)n(C)nc23)cc1OC	i	nt	nt	nt	i	nt
CCOc1ncnc2c1oc1nc(CC(C)C)c3c(c12)CC(C)(C)OC3	i	i	i	i	i	nt
O=C(/C=C/c1ccco1)Nc1ccccc1N1CCCCC1	i	i	i	i	62	nt
CCn1nnnc1SCC(=O)Nc1cccc(C)n1	i	i	i	i	70	i
Cc1cc2ccccc2nc1SCC(=O)NC1CCCCC1	i	i	i	i	70	i
CCC(CN1CCCC1)NC(=O)Cc1sc(C)nc1-c1ccc(C)c(C)c1 (configuration not stated)	i	nt	nt	nt	i	nt
CCc1ccc(NC(=S)N(Cc2ccccc2)Cc2ccccn2)cc1	i	i	i	i	70	i
O=C(CO/N=C/c1ccccc1)N1c2ccccc2Oc2ccccc21	i	i	i	i	66	i
SMILES	PGE2 EP2 inh	RBBP9 inh	ABCB1 inh	ABCG2 block	EP2 mod	EP2 confirm
C(=N\Nc1nc(-c2ccccn2)nc2ccccc12)/c1ccccc1	i	i	nt	nt	69	nt
Nc1nc(N)c2[nH]cnc2n1 (tested in a mixture with another compound)	i	nt	nt	nt	i	nt
COC(=O)[C@@H](NC(=O)O[C@@H]1C(=O)c2ccc(OC)cc2O[C@H]1c1cccc(C(F)(F)F)c1)C(C)C	nt	i	i	i	62	nt
Cc1nn(CC(=O)NC(C)C)c(=O)c2cc3ccsc3n12	nt	nt	nt	nt	i	nt
C(=N\Nc1nc(-c2cccnc2)nc2ccccc12)/c1ccccc1	i	i	nt	nt	i	nt
COC(=O)c1c(NC(=O)CC2SC(N)=NC2=O)sc2c1CCC(C)C2 (configuration not stated)	i	i	i	i	i	nt
CCCCCCn1c(COc2ccccc2F)nnc1SCC(=O)N1c2ccccc2NC(=O)C1(C)C	i	i	i	i	64	i
CCCCOc1ccc(NC(=O)Cn2nc(-c3cc(C)oc3C)cc(N)c2=O)cc1	i	nt	nt	nt	i	nt
